Test system: MS2 coat protein
Experiment: apparent Kd, MS2 coat protein; higher = weaker binding; RNA-MaP array; FMN 200 µM where present
Procedure, shortened: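 On Illumina sequencing-chip clusters, designs were transcribed by stalled E. coli RNA polymerase and titrated with SNAP-549-labelled MS2 coat protein (0.7 or 1.5 nM, doubling to 3 µM), without and then with constant ligand, in 100 mM Tris-HCl pH 7.5, 80 mM KCl, 4 mM MgCl2, BSA, DTT, yeast tRNA and Tween-20. Apparent Kd is the median of filtered per-cluster curve fits to green signal normalised to red-channel RNA signal and control-cluster median Fmax.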

[1] = designed as: ON switch for flavin mononucleotide, no ligand
[2] = ligand present: flavin mononucleotide, designed as: ON switch for flavin mononucleotide
[3] = designed as: OFF switch for flavin mononucleotide, no ligand
[4] = ligand present: flavin mononucleotide, designed as: OFF switch for flavin mononucleotide

Sequence	apparent Kd [1] [nM]	apparent Kd [2] [nM]	apparent Kd [3] [nM]	apparent Kd [4] [nM]
AGAUAACACCAGAAGGACAUGAGGAUCACCCAUGUAGGAUAUGGGCAUCACUCGAGAAAGAAAAGACCAAAUGGACACAUGGUC	162	12.8		
GCACUGGAUGUAGGAUAUCAGGACGAUAAGUCCUGAGAAGGACAUGAGGAUCACCCAUGUACACAAAACCAGUGCUAUAAUAUA			13.7	18.8
UGGAUGUGGGUUCCACAUGAGGAUCACCCAUGUACCGAUGAGAGAAGGCGCGCUGGAUCACAGGGCGAGGAUAUCUACAUUCAA			6.06	13.1
GCAUGGUAUGAGAAGGCAUAUUUAAUCUAACAUCAUGUUUACAUGAGGAUCACCCAUGUUACCAAUGAGGAUAUCAUACCGUGC			9.67	9.8
GUAGCAUACCGAGGAUAUUCAGGGCGUGGUUAAACAUGAGGAUCACCCAUGUGGCGAAAGCCUAGGGAGAAGGCGGAAUGCUAC	28.7	22.5		
CCUGGAUCAUGAGGAUAUGGCACCUUAUUGGUGCCAGAAGGCAUGUCUCUUGACAUGAGGAUCACCCAUGUAAUAAAUUCCAGG	1020	124		
AAGUAUAGAGGAUAUAGUGAGUACUACAUGAGGAUCACCCAUGUUCUUCGUUACGUAUUUCUAGAAGGCUGAUAAA			105	248
GAGCGGUGAGCAGGAUAUCCACAUUGCCUCCUACAUGAGGAUCACCCAUGUGGAGAAGGGUUUAUAAGUUCGUGUAUACUCAAU			10.5	10
UUACUACAUGUAGGAUAUGCGUGGCGAAGCUAUGCAGAAGGACAUGAGGAUCACCCAUGUUUUAGCGUCUGCGUACAGAUGCGU			19	28.4
CCAGCGUAUGUAAGGAUAUGCUGGUCCUUGGAUCAGCAGAAGGUACAUGAGGAUCACCCAUGUGUAAUCGUUGG			20.6	56.1
GGUACUCAAAGAGUACCACUACGAACAUGAGGAUCACCCAUGUAGGAUAUGCUACUCAAAGAGUAGCAGAAGGACAUGUGCCUA			17.9	123
CACUCACAUGAGGAUCACCCAUGUCCUAGCAGGUCAGGAUAUAGCUCGGAUGCGUUGAGUCUAGAAGGGACAGGUU	184	63.6		
UUGGACGUUGUAGGAUAUGUAGGAUAUUCCUACAUGAGGAUCACCCAUGUUGACAUGGAAGAAGGACAGAAGGACGAUGUCCAU	277	5.32		
UCUCGACAUGAGGAUCACCCAUGUCAGGAUAUUGUGUUUGAGGUUUUUUACCUUUUGGCAAGAAGGGAUGUGUG			27.5	28.9
GCAAAACAUGAGGAUCACCCAUGUCAACAAAAUCAAGGAUAUGAGCCGGCAAUGCCAGCAUCAGAAGGUGAACCUU	81.9	86.5		
ACAUGCGGAUGAGGAUAUUCAUCCAUGAGGAUAGAAGAAGGCAUACAUGAGGAUCACCCAUGUAUACGCAUGAGGAUCCCUUAU			23.6	28.7
UAUAUGUCAGGAUAUUAGUUGAGGUGGAAUUUAGCCUCAGCUGAGAAGGGACAUGAGGAUCACCCAUGUUCCUC			22.1	241
AAUAACAGAGGAUAUACUGUUUUAUGUAUUUAUUAUUUUAAACAUGAGGAUCACCCAUGUAGAAGGCUGAAUGA			23.8	22
GGAGGACAUGAGGAUCACCCAUGUGGAUGGGCGCUAGGAUAUGCGAGAGGGAAGAGUGGAGCAGAAGGAGUGGGUU	50.8	47.3		

Sequence	apparent Kd [1] [nM]	apparent Kd [2] [nM]	apparent Kd [3] [nM]	apparent Kd [4] [nM]
AAUAACAGAGGAUAUACUGUUUUAUGUGUUUGUUGUUUUGAACAUGAGGAUCACCCAUGUAGAAGGCUGAGUAA			29.1	25.9
UUAUAAAGUGUGAGGAUAUGCUGGUCCUUGGAUCAGCAGAAGGCACAUGAGGAUCACCCAUGUAAUAUAUUUUU			89.8	309
GCCUAGCCCAGGCCCACGGCAUCACAGGAUAUGCCGAUAACAUGAGGAUCACCCAUGUCAACUCCGCAGAAGGGUGAUAUCGUG	174	28.8		
GUCAUACAUGAGGAUCACCCAUGUGAGGAUAUGAGUGGUGCUGAUAGGUCGGCACCACUCAGAAGGCGCAUGAU			77.1	293
UAAUAAAACGAUCGGCGAUCCAUACAUGAGGAUCACCCAUGUAGAAGGGACUCUACAAAGUAGAGUCAGGAUAUACAAGAUCGA			10	124
GCCAUCGUAUGAGGAUAUGGCACCGAAACGGUGCCAGAAGGCAUGUCGAUAGACAUGAGGAUCACCCAUGUAUUAUCGAUGGCA	107	31.3		
AUAAUGGUAGGAUAUACAUGGAUAUACAUUCAUGUGGACCUACAUGAGGAUCACCCAUGUAGAAGGACCAUGAA			33.9	28.6
GUGACGAAUGUAGGAUAUGCUGAGGAUAACUCAGCAGAAGGACAUGAGGAUCACCCAUGUCAUCCUAAUAAUAAAUAACGUCAC			14.8	18.8
GCGUUACAUGAGGAUCACCCAUGUGAGGAUAUGGUUCGGUACUGUCCUGUCGCGUACUCCAGAAGGCACGGGUG			200	115
UGCUGUGUCAGAGGAUAUACUACUAUAAUCCAUUGCAAAUAGCGAUGGACAUGAGGAUCACCCAUGUAGAAGGCUGUCACAGCA			46.6	178
GAUAGUCCUGAGAAGGACAUGAGGAUCACCCAUGUGAUUAUACCAGUGCAAUGAAAGCACUGGAUGUAGGAUAUCAGGACUAUC			15.3	96.1
GUCAGUUCGUGAGGAUAUACAACACUGCUUCGGCAGUGUAUUAAGAUCACAUGAGGAUCACCCAUGUAGAAGGCACGAGCUGAU			14	269
CUUUUGUGAGGAUAUUAGUAGUAAAAAAAUAAAAUUACUACUGAGAAGGCACAUGAGGAUCACCCAUGUUCCUU			14.8	39
UCUGCAUAGUCAGGAUAUGCAAAAUUUAUUUUCUUCGGAAAAUAAAUAACAUGAGGAUCACCCAUGUAGAAGGGACUGUGCAGA			16.9	14.7
CCGGUAUAGGAGGAUAUAGGAGUCGAUAGACACCUAGAAGGCCUGACAUGAGGAUCACCCAUGUGUCCUACCGG			17	20
GGGCCCGGAGGAUAUACAUGAGGAUCACCCAUGUAUCUGGGUCUUAUUGGGCUCGGGUGUAGAAGGCCGGGCCC			11.8	13.8
GUGGUCAGACAUGAGGAUCACCCAUGUGGAAUAAAUAACGUCAAGGAUAUACAAUAUAGGAUAUAGUAGAAGGUGAGAUUGGUG	114	113		
UAAUCUCAGAUAGGAUAUAUAGGAUAACUUAAGACCUAACAUGAGGAUCACCCAUGUGAUUAUUCGUAGAAGGAUCAUUGACCC		171		
AAAAUGUAAGGAUAUGCUGCUCGUCACUUGCGUGAUGAGUAGCAGAAGGUACAUGAGGAUCACCCAUGUAAAGA			32.7	45.8

Sequence	apparent Kd [1] [nM]	apparent Kd [2] [nM]	apparent Kd [3] [nM]	apparent Kd [4] [nM]
CAGCGAUAGCUGAACAAUCUAUCUGAGGAUAUUCAUAAAACAUGAGGAUCACCCAUGUGAAAUUGGGAGAAGGCAGAUAGAUUG	7.7	4.42		
AACAUGUCAGGAUAUGCAAAAGGAGACUGACACGCGAGUGAGCAGAAGGGACAUGAGGAUCACCCAUGUUCAAA			18.3	16
GACAACAGAGGAUAUGCAUUGAGAUAGUUAUGAAGGUUGUUACAUGAGGAUCACCCAUGUAGAAGGCUGUCGUU			18.3	24.3
AUAAAACAUGAGGAUCACCCAUGUAGAAACAUGGGAGGAUAUACAAAGACGAAAGUCAAAGUAGAAGGCCUAAAAG	462	311		
UGGUCAUGAUCAGGAUAUUAACAUGGGCUACAUUAAGAAGGGAUAGUGAGAUACGAACUGAACGACAUGAGGAUCACCCAUGUA	44.8	34.3		
AUCAUCUUAUCAGGAUAUGCGAGUCGACGAAAGUAGACAAUCUUGAUAACAUGAGGAUCACCCAUGUAGAAGGGAUGAGAUGAU			48.1	51.7
UUGGAAAACAUGAGGAUCACCCAUGUGAAGCCGGCUAGUACACAGGAUAUCCAGAACGCCGAGUUGGAGAAGGGUGAUCAGUCG	38	80.4		
GCACAUUUGUAAGGAUAUACUACAUGAGGAUCACCCAUGUGCAUGGAGAUUGUAGAAGGUACAGCAAUAUUGAUUAACGUUAUA	134	77.2		
GAUGCUAUCGGAGGAUAUUCAUACCGGAAACGGACAUGAGGAUCACCCAUGUGGCGAAAGCCUUGGGAGAAGGCCGAUAGCAUC	610	20.5		
GGUGGACAUGAGGAUCACCCAUGUGAGGAUAUCGGCCGGUUCGCGGUGGCUGGCGUCUCGAGAAGGCACAUAGU			99.1	139
CGUCCUUAGUGAGGAUAUCAGAAAAUACGGAAAUGAGAAGGCACAUGAGGAUCACCCAUGUAAAUAACGGCCGGUCUUGGCAGC			7.96	21.6
AAAAAAAAAAACUAGGAUAUUUAACGGACAACAUGAGGAUCACCCAUGUCACAAAAAAAAAUAGUAAAGAAGGAGUAAAAAAAAAA	32.7	31.8		
CGUCAGUGAGGAUAUGGUAUCGUGUACAUGAGGAUCACCCAUGUUUCUUGGGACUAUAUACUAGAAGGCACUGACG			16	35.3
UUUUCUUUUGUGAGGAUAUACUUCUUUUUCUUUUUGUAGAAGGCACAUGAGGAUCACCCAUGUUUUCUUUUCUC			12.1	16
GCGUUACAUGAGGAUCACCCAUGUGAGGAUAUGGUGCGGUAGUGUCCUGUCGCGUACUCCAGAAGGCACGGGUG			215	91.7
AAAGCAACAUGAGGAUCACCCAUGUAGGAUAUCGCUAUUGUAAUCAUGAAACAUGAUUACAAUAGCGAGAAGGACAUAUGCUAA			9.26	10.8
AUCGGAUUGUAGAAGGGUGACAUGAGGAUCACCCAUGUUCAAAUGCGUUUUUCGGUAAUUGUUCCACAGGAUAUACUGUCCGAG	675	139		
AAGUAGAUCCGAGGAUAUACAAUCCGGAAACGGUACAUGAGGAUCACCCAUGUAGAAGGCGGAUCUACAGGUACUAAAGUACCC			5.61	8.06

Reference: the EternaBench riboswitch data
